Data: ChEMBL document CHEMBL2434865, “The influence of positional isomerism on G-quadruplex binding and anti-proliferative activity of tetra-substituted naphthalene diimide compounds” (Bioorg Med Chem, 2013)

Legend:
[1] = tested on: WI-38; assay: Cytotoxicity against human WI38 cells after 96 hrs by SRB assay; assay type: cell-based; conditions: WI-38, 96 h
In short: (§1)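 Monolayer cultures were kept at 37 °C in humidified 5% CO2. Media were RPMI 1640 with 2 mM glutamine, 10% FCS and 1 mM pyruvate for 786-O, and MEM with 2 mM glutamine, 1% amino acids and 10% FCS for WI-38. Cells were exposed to compound over a concentration range for 96 h. Cells were fixed with TCA, stained with SRB, dissolved in 10 mM Tris and read at 540 nm. Values were normalized to untreated controls, and IC50 was interpolated as 50% absorbance reduction.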

[2] = Cytotoxicity against human RCC4 cells after 96 hrs by SRB assay; assay type: functional, cell-based; conditions: RCC4, 96 h
[3] = species: Homo sapiens; assay: Binding affinity to human HSP90B 5'-FAM-GGGCGGGCCAAAGGGAAGGGG-TAMRA-3' at 2 uM after 3 hrs by HT-FRET assay
In short: (§2)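 Oligonucleotides were diluted from 50 µM stock to 400 nM in 60 mM potassium cacodylate pH 7.4, annealed at 95 °C for 10 min, then cooled to RT over 3 h. Ligand came from a 10 mM aqueous stock, was diluted to twice the final level in buffer and mixed 1:1 with DNA, in triplicate. FAM excitation was 450–495 nm and emission 515–545 nm, read every 0.5 °C from 30–100 °C with a 30 s hold. Tm is the first-derivative maximum of the smoothed, normalized curve; ΔTm is relative to DNA without ligand.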

[4] = species: Homo sapiens; assay: Binding affinity to human T-loop 5'-FAM-TATAGCTATATTTTTTTATAGCTATATAMRA-3' at 1 uM after 3 hrs by HT-FRET assay; in short: as §2
[5] = species: Homo sapiens; assay: Binding affinity to human HSP90B 5'-FAM-GGGCGGGCCAAAGGGAAGGGG-TAMRA-3' at 1 uM after 3 hrs by HT-FRET assay; in short: as §2
[6] = species: Homo sapiens; assay: Binding affinity to human telomeric quadruplex 5'-FAM-GGGTTAGGGTTAGGGTTAGGG-TAMRA-3' at 1 uM after 3 hrs by HT-FRET assay; in short: as §2
[7] = tested on: MIA PaCa-2; assay: Cytotoxicity against human MIAPaCa2 cells after 96 hrs by SRB assay; assay type: functional, cell-based; conditions: MIA PaCa-2, 96 h
In short: (§3)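 For A549, MCF7, MIA PaCa2 (DMEM with 2 mM glutamine and 10% FCS) and PANC1 (same DMEM), 1000–4000 cells per well were seeded and left 24 h. Compound was added over a concentration range for 96 h at 37 °C in 5% CO2. Cells were fixed with 10% TCA (30 min, 4 °C) and stained with 0.4% SRB in 1% acetic acid for 15 min. Dye was dissolved in 10 mM Tris and read at A540. IC50 was interpolated as the level giving 50% absorbance loss versus untreated cells.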

[8] = tested on: PANC-1; assay: Cytotoxicity against human PANC1 cells after 96 hrs by SRB assay; assay type: functional, cell-based; conditions: PANC-1, 96 h; in short: as §3
[9] = tested on: MCF7; assay: Cytotoxicity against human MCF7 cells after 96 hrs by SRB assay; assay type: functional, cell-based; conditions: MCF7, 96 h; in short: as §3
[10] = Cytotoxicity against human 786-O cells after 96 hrs by SRB assay; assay type: functional, cell-based; conditions: 786-0, 96 h; in short: as §1
[11] = species: Homo sapiens; assay: Binding affinity to human telomeric quadruplex 5'-FAM-GGGTTAGGGTTAGGGTTAGGG-TAMRA-3' at 2 uM after 3 hrs by HT-FRET assay; in short: as §2
[12] = species: Homo sapiens; assay: Binding affinity to human HSP90A 5'-FAM-GGGCCAAAGGGAAGGGGTGGG-TAMRA-3' at 2 uM after 3 hrs by HT-FRET assay; in short: as §2
[13] = tested on: A549; assay: Cytotoxicity against human A549 cells after 96 hrs by SRB assay; assay type: functional, cell-based; conditions: A549, 96 h; in short: as §3
[14] = species: Homo sapiens; assay: Binding affinity to human HSP90A 5'-FAM-GGGCCAAAGGGAAGGGGTGGG-TAMRA-3' at 1 uM after 3 hrs by HT-FRET assay; in short: as §2
[15] = species: Homo sapiens; assay: Binding affinity to human T-loop 5'-FAM-TATAGCTATATTTTTTTATAGCTATATAMRA-3' at 2 uM after 3 hrs by HT-FRET assay; in short: as §2
[16] = tested on: PANC-1; assay: Ratio of IC50 for human MIAPaCa2 cells to IC50 for human PANC1 cells; assay type: functional

SMILES	ΔTm [3] [°C]	ΔTm [4] [°C]	ΔTm [5] [°C]	ΔTm [6] [°C]	ΔTm [11] [°C]	ΔTm [12] [°C]	ΔTm [14] [°C]	ΔTm [15] [°C]	IC50 [1] [nM]	IC50 [2] [nM]	IC50 [7] [nM]	IC50 [8] [nM]	IC50 [9] [nM]	IC50 [10] [nM]	IC50 [13] [nM]	Ratio IC50 [16]
CN1CCN(CCCN2C(=O)c3cc(NC[C@@H]4CCCO4)c4c5c(cc(NC[C@H]6CCCO6)c(c35)C2=O)C(=O)N(CCCN2CCN(C)CC2)C4=O)CC1	17	0	13	< 2	15	23	21	0	2300	3000	95	1500	560	390	160	–
COCCCNc1cc2c3c(c(NCCCOC)cc4c3c1C(=O)N(CCCN1CCN(C)CC1)C4=O)C(=O)N(CCCN1CCN(C)CC1)C2=O	26	0	22	< 2	16	24	22	0	> 25000	7600	7050	2500	17500	16100	5750	–
CN1CCN(CCCN2C(=O)c3cc(NCC4CCOCC4)c4c5c(cc(NCC6CCOCC6)c(c35)C2=O)C(=O)N(CCCN2CCN(C)CC2)C4=O)CC1	23	0	3	< 2	22	27	2	0	2800	2200	137	1100	510	290	460	–
CN1CCN(CCCNc2cc3c4c(c(NCCCN5CCN(C)CC5)cc5c4c2C(=O)N(CCCN2CCOCC2)C5=O)C(=O)N(CCCN2CCOCC2)C3=O)CC1	–	–	–	–	–	–	–	–	–	–	–	3	–	–	–	5

Continued, in another order:

ΔTm [3] [°C]	ΔTm [4] [°C]	ΔTm [5] [°C]	ΔTm [6] [°C]	ΔTm [11] [°C]	ΔTm [12] [°C]	ΔTm [14] [°C]	ΔTm [15] [°C]	SMILES	IC50 [1] [nM]	IC50 [2] [nM]	IC50 [7] [nM]	IC50 [8] [nM]	IC50 [9] [nM]	IC50 [10] [nM]	IC50 [13] [nM]	Ratio IC50 [16]
32	2	28	26	31	36	33	8	CN1CCN(CCN2C(=O)c3cc(NCCCN4CCOCC4)c4c5c(cc(NCCCN6CCOCC6)c(c35)C2=O)C(=O)N(CCN2CCN(C)CC2)C4=O)CC1	180	300	5	5	21	160	20	–
34	5	30	29	34	36	34	9	CN1CCN(CCCN2C(=O)c3cc(NCCCN4CCOCC4)c4c5c(cc(NCCCN6CCOCC6)c(c35)C2=O)C(=O)N(CCCN2CCN(C)CC2)C4=O)CC1	300	610	50	2	14	440	7	–
